The record followed here is ChEMBL document CHEMBL1144256, “Potent Kv1.3 inhibitors from correolide-modification of the C18 position” (Bioorg Med Chem Lett, 2005).

Structures are written as SMILES.

The target in test [1] is T1, Potassium voltage-gated channel subfamily A member 3 (Homo sapiens, UniProt P22001). In words: Inhibition of voltage-gated potassium channel subunit Kv1.3 in chinese hamster ovary cells. In kind it is functional, cell-based. In short, it runs like this: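 Depolarization-induced ⁸⁶Rb⁺ efflux measured in CHO cells stably transfected with human Kv1.3 channel (Rb_Kv functional assay), with short compound incubation; IC50 reported.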
T1 sequence (P22001 whole entry): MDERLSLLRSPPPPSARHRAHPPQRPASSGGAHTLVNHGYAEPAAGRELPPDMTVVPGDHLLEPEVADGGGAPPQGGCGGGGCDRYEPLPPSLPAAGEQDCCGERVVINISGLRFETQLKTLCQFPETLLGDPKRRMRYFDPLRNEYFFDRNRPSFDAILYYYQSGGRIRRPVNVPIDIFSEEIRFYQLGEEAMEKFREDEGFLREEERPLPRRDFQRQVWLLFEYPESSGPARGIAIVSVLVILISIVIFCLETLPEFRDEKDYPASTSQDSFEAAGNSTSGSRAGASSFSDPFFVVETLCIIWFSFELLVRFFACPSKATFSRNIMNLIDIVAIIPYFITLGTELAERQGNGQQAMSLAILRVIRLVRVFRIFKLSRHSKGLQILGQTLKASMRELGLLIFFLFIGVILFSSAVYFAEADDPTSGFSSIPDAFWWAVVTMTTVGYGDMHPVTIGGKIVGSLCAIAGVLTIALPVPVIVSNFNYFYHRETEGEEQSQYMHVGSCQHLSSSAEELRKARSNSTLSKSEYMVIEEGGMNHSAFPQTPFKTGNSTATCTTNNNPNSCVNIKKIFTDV

For test [2], the target named is T1, Potassium voltage-gated channel subfamily A member 3. Briefly: Relative T cell IC50 compared to IC50 for correolide assay. In kind it is functional, cell-based. The method, boiled down: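 Ratio of correolide IC50 to compound IC50 in the anti-CD3-stimulated human peripheral blood T cell proliferation assay; a larger value means greater potency.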
Test [3] has the same target. In words: Inhibitory activity against voltage-gated potassium channel subunit Kv1.3 of human T cells. Format: functional, cell-based, T-cell.

Turning to `CC(=O)O[C@H]1C2[C@@](C)(CCC3C(O)(c4ccccc4)C(C)=C[C@@H](OC(C)=O)[C@@]32C)C2C=CCOC[C@]2([C@@H](C)OC(C)=O)[C@H]1OC(C)=O` (stereo not given in full), the IC50 in test [1] was determined as 2000 nM.
`COc1ccc(CCC2(O)C(C)=C[C@@H](OC(C)=O)[C@@]3(C)C2CC[C@]2(C)C3[C@H](OC(C)=O)[C@H](OC(C)=O)[C@@]3([C@@H](C)OC(C)=O)COCC=CC23)cc1` (stereo not given in full): half-maximal inhibition in test [1] (IC50) was put at 130 nM.
Consider `CC(=O)O[C@H]1C2[C@@](C)(CCC3C(O)(CCc4ccccc4F)C(C)=C[C@@H](OC(C)=O)[C@@]32C)C2C=CCOC[C@]2([C@@H](C)OC(C)=O)[C@H]1OC(C)=O` (stereo not given in full), for which the IC50 turned out to be 74 nM in test [1] and 245 nM in test [3]. Moreover, the Ratio in test [2] worked out at 0.75.
With `CCOc1ccccc1[C@H](C)CC1(O)C(C)=C[C@@H](OC(C)=O)[C@@]2(C)C1CC[C@]1(C)C2[C@H](OC(C)=O)[C@H](OC(C)=O)[C@@]2([C@@H](C)OC(C)=O)COCC=CC12` (stereo not given in full), the IC50 amounted to 37 nM in test [1] and 12.3 nM in test [3]. The Ratio in test [2] is 15.
Take `CC(=O)O[C@H]1C2[C@@](C)(CCC3C(O)(C[C@@H](C)c4ccccc4)C(C)=C[C@@H](OC(C)=O)[C@@]32C)C2C=CCOC[C@]2([C@@H](C)OC(C)=O)[C@H]1OC(C)=O` (stereo not given in full): the IC50 in test [1] is 12 nM; in test [3], 102 nM. The Ratio in test [2] was found to be 1.8.
Turning to `C=C1C[C@@]2(O)C3CC[C@]4(C)C([C@H](OC(C)=O)[C@H](OC(C)=O)[C@@]5([C@@H](C)OC(C)=O)COC(=O)C=CC45)[C@@]3(C)[C@H](OC(C)=O)[C@H](OC(C)=O)[C@@]2(C)C2(C(=O)OC)O[C@H]12` (stereo not given in full) [CORRELOID], the IC50 came out at 100 nM in test [1] and 184 nM in test [3].
For `COc1ccccc1[C@H](C)C[C@]1(O)C(C)=C[C@@H](OC(C)=O)[C@]2(C)C3[C@H](OC(C)=O)[C@H](OC(C)=O)[C@@]4([C@@H](C)OC(C)=O)COCC=CC4[C@]3(C)CCC21` (stereo not given in full), the figures for the 50% inhibitory concentration (IC50) in test [1] and in test [3] were 19 nM and 25.6 nM, respectively. Further, the Ratio in test [2] amounted to 7.2.
In the same order, the values of `CC[C@H](CC1(O)C(C)=C[C@@H](OC(C)=O)[C@@]2(C)C1CC[C@]1(C)C2[C@H](OC(C)=O)[C@H](OC(C)=O)[C@@]2([C@@H](C)OC(C)=O)COCC=CC12)c1ccccc1OC` (stereo not given in full) are 28 nM, 29.2 nM and 6.3.
`C=CCCC1(O)C(C)=C[C@@H](OC(C)=O)[C@@]2(C)C1CC[C@]1(C)C2[C@H](OC(C)=O)[C@H](OC(C)=O)[C@@]2([C@@H](C)OC(C)=O)COCC=CC12` (stereo not given in full) gave a 50% inhibitory concentration (IC50) in test [1] of 664 nM.
On to `CC(=O)O[C@H]1C2[C@@](C)(CCC3C(O)(CCC=C(C)C)C(C)=C[C@@H](OC(C)=O)[C@@]32C)C2C=CCOC[C@]2([C@@H](C)OC(C)=O)[C@H]1OC(C)=O` (stereo not given in full), for which half-maximal inhibition in test [1] (IC50) required 21 nM.
For the compound `COc1cccc(CCC2(O)C(C)=C[C@@H](OC(C)=O)[C@@]3(C)C2CC[C@]2(C)C3[C@H](OC(C)=O)[C@H](OC(C)=O)[C@@]3([C@@H](C)OC(C)=O)COCC=CC23)c1` (stereo not given in full), the IC50 is 24 nM in test [1] and 1310 nM in test [3]. Besides, the Ratio in test [2] was 0.14.
Regarding `C=C(CC1(O)C(C)=C[C@@H](OC(C)=O)[C@@]2(C)C1CC[C@]1(C)C2[C@H](OC(C)=O)[C@H](OC(C)=O)[C@@]2([C@@H](C)OC(C)=O)COCC=CC12)c1ccccc1CC` (stereo not given in full), the IC50 in test [1] turned out to be 44 nM; in test [3], 25.5 nM. The Ratio in test [2] amounted to 7.2.
Turning to `C=C(CC1(O)C(C)=C[C@@H](OC(C)=O)[C@@]2(C)C1CC[C@]1(C)C2[C@H](OC(C)=O)[C@H](OC(C)=O)[C@@]2([C@@H](C)OC(C)=O)COCC=CC12)c1ccccc1OC` (stereo not given in full), the results for the IC50 in test [1] and in test [3] were 11 nM and 51.1 nM, respectively. In addition, in test [2], the Ratio is 3.6.
In test [1], `CC(=O)O[C@H]1C2[C@@](C)(CCC3C(O)(CCCCc4ccccc4)C(C)=C[C@@H](OC(C)=O)[C@@]32C)C2C=CCOC[C@]2([C@@H](C)OC(C)=O)[C@H]1OC(C)=O` (stereo not given in full) gave a half-maximal inhibitory concentration (IC50) of 270 nM.
For the compound `CC(=O)O[C@H]1C2[C@@](C)(CCC3C(O)(CCc4ccccc4C(F)(F)F)C(C)=C[C@@H](OC(C)=O)[C@@]32C)C2C=CCOC[C@]2([C@@H](C)OC(C)=O)[C@H]1OC(C)=O` (stereo not given in full), the half-maximal inhibitory concentration (IC50) came to 87 nM in test [1] and 1840 nM in test [3]. Also, the Ratio in test [2] amounted to 0.1.
As to `C=C(CC1(O)C(C)=C[C@@H](OC(C)=O)[C@@]2(C)C1CC[C@]1(C)C2[C@H](OC(C)=O)[C@H](OC(C)=O)[C@@]2([C@@H](C)OC(C)=O)COCC=CC12)c1ccccc1SC` (stereo not given in full), the half-maximal inhibitory concentration (IC50) in test [1] was determined as 14 nM; in test [3], 14.7 nM. In addition, the Ratio in test [2] was determined as 12.5.
`CCc1ccccc1[C@H](CC)CC1(O)C(C)=C[C@@H](OC(C)=O)[C@@]2(C)C1CC[C@]1(C)C2[C@H](OC(C)=O)[C@H](OC(C)=O)[C@@]2([C@@H](C)OC(C)=O)COCC=CC12` (stereo not given in full): the IC50 in test [1] was 12 nM.
Turning to `C=CC[C@H](CC1(O)C(C)=C[C@@H](OC(C)=O)[C@@]2(C)C1CC[C@]1(C)C2[C@H](OC(C)=O)[C@H](OC(C)=O)[C@@]2([C@@H](C)OC(C)=O)COCC=CC12)c1ccccc1OC` (stereo not given in full), the IC50 in test [1] was 21 nM; in test [3], 32.9 nM. The Ratio in test [2] was 5.6.
Turning to `CC(=O)O[C@H]1C2[C@@](C)(CCC3C(O)(CCc4ccccc4C)C(C)=C[C@@H](OC(C)=O)[C@@]32C)C2C=CCOC[C@]2([C@@H](C)OC(C)=O)[C@H]1OC(C)=O` (stereo not given in full), the results for the IC50 in test [1] and in test [3] were 41 nM and 194 nM, respectively. For the same compound, the Ratio in test [2] came to 0.95.
In the same order, the values of `COc1ccccc1CCC1(O)C(C)=C[C@@H](OC(C)=O)[C@@]2(C)C1CC[C@]1(C)C2[C@H](OC(C)=O)[C@H](OC(C)=O)[C@@]2([C@@H](C)OC(C)=O)COCC=CC12` (stereo not given in full) are 14 nM, 142 nM and 1.3.
`CC(=O)O[C@H]1C2[C@@](C)(CCC3C(O)(C(C)Cc4ccccc4)C(C)=C[C@@H](OC(C)=O)[C@@]32C)C2C=CCOC[C@]2([C@@H](C)OC(C)=O)[C@H]1OC(C)=O` (stereo not given in full): half-maximal inhibition in test [1] (IC50) was put at 200 nM.
The same measure, in the same setting: under `CC(=O)Oc1ccccc1CCC1(O)C(C)=C[C@@H](OC(C)=O)[C@@]2(C)C1CC[C@]1(C)C2[C@H](OC(C)=O)[C@H](OC(C)=O)[C@@]2([C@@H](C)OC(C)=O)COCC=CC12` (stereo not given in full) stands 31 nM; under `C=C(CC1(O)C(C)=C[C@@H](OC(C)=O)[C@@]2(C)C1CC[C@]1(C)C2[C@H](OC(C)=O)[C@H](OC(C)=O)[C@@]2([C@@H](C)OC(C)=O)COCC=CC12)c1ccccc1[S+](C)[O-]` (stereo in doubt; 34), 145 nM; under `C=CCC1(O)C(C)=C[C@@H](OC(C)=O)[C@@]2(C)C1CC[C@]1(C)C2[C@H](OC(C)=O)[C@H](OC(C)=O)[C@@]2([C@@H](C)OC(C)=O)COCC=CC12` (stereo not given in full), 143 nM.
`CC(=O)O[C@H]1C2[C@@](C)(CCC3C(O)(CCc4ccccc4O)C(C)=C[C@@H](OC(C)=O)[C@@]32C)C2C=CCOC[C@]2([C@@H](C)OC(C)=O)[C@H]1OC(C)=O` (stereo not given in full): the IC50 in test [1] came out at 26 nM; in test [3], 428 nM. In test [2], the Ratio stood at 0.43.
In the case of `CCc1ccccc1[C@H](C)CC1(O)C(C)=C[C@@H](OC(C)=O)[C@@]2(C)C1CC[C@]1(C)C2[C@H](OC(C)=O)[C@H](OC(C)=O)[C@@]2([C@@H](C)OC(C)=O)COCC=CC12` (stereo not given in full), the 50% inhibitory concentration (IC50) in test [1] came to 28 nM; in test [3] it was 36.8 nM. Besides, the Ratio in test [2] was 5.
In the same order, the values of `C=C(C[C@]1(O)C(C)=C[C@@H](OC(C)=O)[C@]2(C)C3[C@H](OC(C)=O)[C@H](OC(C)=O)[C@@]4([C@@H](C)OC(C)=O)COCC=CC4[C@]3(C)CCC21)c1ccccc1` (stereo not given in full) are 19 nM, 131 nM and 1.4.
Regarding `C=C(CC1(O)C(C)=C[C@@H](OC(C)=O)[C@@]2(C)C1CC[C@]1(C)C2[C@H](OC(C)=O)[C@H](OC(C)=O)[C@@]2([C@@H](C)OC(C)=O)COCC=CC12)c1ccccc1SCC` (stereo not given in full), the figures for the IC50 in test [1] and in test [3] were 17 nM and 31.7 nM, respectively. In addition, the Ratio in test [2] turned out to be 5.8.
For the compound `CC(=O)O[C@H]1C2[C@@](C)(CCC3C(O)(CCCc4ccccc4)C(C)=C[C@@H](OC(C)=O)[C@@]32C)C2C=CCOC[C@]2([C@@H](C)OC(C)=O)[C@H]1OC(C)=O` (stereo not given in full), in test [1], the IC50 was 150 nM.
Same read-out and setting: the figure for `C=CC1(O)C(C)=C[C@@H](OC(C)=O)[C@@]2(C)C1CC[C@]1(C)C2[C@H](OC(C)=O)[C@H](OC(C)=O)[C@@]2([C@@H](C)OC(C)=O)COCC=CC12` (stereo not given in full) is 1810 nM; for `C=CC[C@H](CC1(O)C(C)=C[C@@H](OC(C)=O)[C@@]2(C)C1CC[C@]1(C)C2[C@H](OC(C)=O)[C@H](OC(C)=O)[C@@]2([C@@H](C)OC(C)=O)COCC=CC12)c1ccccc1CC` (stereo not given in full) it is 48 nM.
Regarding `CC(=O)O[C@H]1C2[C@@](C)(CCC3C(O)(C[C@H](C)c4ccccc4)C(C)=C[C@@H](OC(C)=O)[C@@]32C)C2C=CCOC[C@]2([C@@H](C)OC(C)=O)[C@H]1OC(C)=O` (stereo not given in full), the IC50 in test [1] worked out at 120 nM; in test [3], 613 nM. Also, the Ratio in test [2] is 0.3.
Taken in the same sequence, the figures for `CC(=O)O[C@H]1C2[C@@](C)(CCC3C(O)(CCc4ccccc4)C(C)=C[C@@H](OC(C)=O)[C@@]32C)C2C=CCOC[C@]2([C@@H](C)OC(C)=O)[C@H]1OC(C)=O` (stereo not given in full) were 26 nM, 460 nM and 0.4.
The compound `C=C(CC1(O)C(C)=C[C@@H](OC(C)=O)[C@@]2(C)C1CC[C@]1(C)C2[C@H](OC(C)=O)[C@H](OC(C)=O)[C@@]2([C@@H](C)OC(C)=O)COCC=CC12)c1ccccc1[S+](C)[O-]` (stereo in doubt; 35) came in with a half-maximal inhibitory concentration (IC50) in test [1] of 259 nM.
The compound `C=C(CC1(O)C(C)=C[C@@H](OC(C)=O)[C@@]2(C)C1CC[C@]1(C)C2[C@H](OC(C)=O)[C@H](OC(C)=O)[C@@]2([C@@H](C)OC(C)=O)COCC=CC12)c1ccccc1S(=O)OC` (stereo not given in full) came in with an IC50 in test [1] of 352 nM.
Take `CC(=O)O[C@H]1C2[C@@](C)(CCC3C(O)(Cc4ccccc4)C(C)=C[C@@H](OC(C)=O)[C@@]32C)C2C=CCOC[C@]2([C@@H](C)OC(C)=O)[C@H]1OC(C)=O` (stereo not given in full): in test [1], it took 380 nM to reach half-maximal inhibition (IC50).

As usually defined, the IC50 is the concentration that inhibits the measured activity by half. Low values mean higher potency, high ones lower potency.
